Assay results taken from ChEMBL document CHEMBL2062460, “Disubstituted thiourea derivatives and their activity on CNS: synthesis and biological evaluation” (Eur J Med Chem, 2012).
The source made the active and inactive calls.

Experiments:
[1] = test system: Pseudomonas aeruginosa; assay: Antibacterial activity against Pseudomonas aeruginosa ATCC 15442 at 400 ug/disc after 18 hrs by disc diffusion method; format: functional, organism-based
Procedure, shortened: (§1)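 Disc diffusion per CLSI on Mueller–Hinton II agar; 9 mm paper discs loaded from methanol or DMSO solutions to 400 µg per disc, dried; growth inhibition zone diameter read after 18 h at 35 °C.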

[2] = test system: Staphylococcus aureus; assay: Antibacterial activity against methicillin-susceptible Staphylococcus aureus clinical isolate 338/08 after 18 hrs by twofold serial agar dilution technique; format: functional; conditions: clinical isolate 338/08, 18 h
Procedure, shortened: (§2)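 Clinical isolates came from patients in Warsaw Medical University Hospitals and were classed as methicillin-susceptible or -resistant. MIC was determined by twofold serial agar dilution on Mueller–Hinton II agar (CLSI), 3.125–400 µg/mL in agar, with compounds in methanol or DMSO. Inoculum was 10^4 CFU/mL and plates were read after 18 h at 35 °C.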

[3] = test system: Staphylococcus epidermidis; assay: Antibacterial activity against methicillin-resistant Staphylococcus epidermidis clinical isolate 318/08 after 18 hrs by twofold serial agar dilution technique; format: functional; conditions: clinical isolate 318/08, 18 h; procedure, shortened: as §2
[4] = test system: Staphylococcus aureus; assay: Antibacterial activity against methicillin-susceptible Staphylococcus aureus clinical isolate 256/08 after 18 hrs by twofold serial agar dilution technique; format: functional; conditions: clinical isolate 256/08, 18 h; procedure, shortened: as §2
[5] = test system: Human immunodeficiency virus 1; assay: Antiviral activity against HIV1 infected in human MT4 cells assessed as virus-induced cytopathogenicity after 4 days by MTT assay; format: functional, organism-based; conditions: Human immunodeficiency virus 1, MT4, 96 h
[6] = test system: Staphylococcus aureus; assay: Antibacterial activity against methicillin-susceptible Staphylococcus aureus clinical isolate 369/09 after 18 hrs by twofold serial agar dilution technique; format: functional; conditions: clinical isolate 369/09, 18 h; procedure, shortened: as §2
[7] = test system: Micrococcus luteus; assay: Antibacterial activity against Micrococcus luteus ATCC 10240 after 18 hrs by twofold serial agar dilution technique; format: functional; conditions: ATCC 10240, 18 h
[8] = test system: Staphylococcus aureus; assay: Antibacterial activity against methicillin-susceptible Staphylococcus aureus clinical isolate 367/09 after 18 hrs by twofold serial agar dilution technique; format: functional; conditions: clinical isolate 367/09, 18 h; procedure, shortened: as §2
[9] = test system: Staphylococcus aureus; assay: Antibacterial activity against methicillin-resistant Staphylococcus aureus clinical isolate 309/08 after 18 hrs by twofold serial agar dilution technique; format: functional; conditions: clinical isolate 309/08, 18 h; procedure, shortened: as §2
[10] = test system: Staphylococcus aureus; assay: Antibacterial activity against methicillin-resistant Staphylococcus aureus clinical isolate 306/08 after 18 hrs by twofold serial agar dilution technique; format: functional; conditions: clinical isolate 306/08, 18 h; procedure, shortened: as §2
[11] = test system: Staphylococcus epidermidis; assay: Antibacterial activity against methicillin-resistant Staphylococcus epidermidis clinical isolate 317/08 after 18 hrs by twofold serial agar dilution technique; format: functional; conditions: clinical isolate 317/08, 18 h; procedure, shortened: as §2
[12] = test system: Staphylococcus epidermidis; assay: Antibacterial activity against methicillin-resistant Staphylococcus epidermidis clinical isolate 315/08 after 18 hrs by twofold serial agar dilution technique; format: functional; conditions: clinical isolate 315/08, 18 h; procedure, shortened: as §2
[13] = test system: Bacillus cereus; assay: Antibacterial activity against Bacillus cereus ATCC 11778 after 18 hrs by twofold serial agar dilution technique; format: functional; conditions: ATCC 11778, 18 h
[14] = test system: Enterococcus hirae; assay: Antibacterial activity against Enterococcus hirae ATCC 10541 after 18 hrs by twofold serial agar dilution technique; format: functional; conditions: ATCC 10541, 18 h
[15] = test system: Pseudomonas aeruginosa; assay: Antibacterial activity against Pseudomonas aeruginosa NCTC 6749 at 400 ug/disc after 18 hrs by disc diffusion method; format: functional, organism-based; procedure, shortened: as §1
[16] = test system: Staphylococcus epidermidis; assay: Antibacterial activity against methicillin-resistant Staphylococcus epidermidis clinical isolate 341/09 after 18 hrs by twofold serial agar dilution technique; format: functional; conditions: clinical isolate 341/09, 18 h; procedure, shortened: as §2
[17] = test system: Staphylococcus aureus; assay: Antibacterial activity against methicillin-resistant Staphylococcus aureus clinical isolate 307/08 after 18 hrs by twofold serial agar dilution technique; format: functional; conditions: clinical isolate 307/08, 18 h; procedure, shortened: as §2
[18] = test system: Staphylococcus aureus; assay: Antibacterial activity against Staphylococcus aureus NCTC 4163 after 18 hrs by twofold serial agar dilution technique; format: functional; conditions: NCTC 4163, 18 h
Procedure, shortened: (§3)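 Twofold serial agar dilution on Mueller–Hinton II agar, following CLSI guidelines. Compounds were dissolved in methanol or DMSO and tested at final agar concentrations of 3.125–400 µg/mL. Final inoculum was 10^4 CFU/mL.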

[19] = test system: Escherichia coli; assay: Antibacterial activity against Escherichia coli ATCC 10538 at 400 ug/disc after 18 hrs by disc diffusion method; format: functional, organism-based; procedure, shortened: as §1
[20] = test system: Staphylococcus aureus; assay: Antibacterial activity against methicillin-resistant Staphylococcus aureus clinical isolate 277/08 after 18 hrs by twofold serial agar dilution technique; format: functional; conditions: clinical isolate 277/08, 18 h; procedure, shortened: as §2
[21] = test system: Candida albicans; assay: Antifungal activity against Candida albicans ATCC 90028 at 400 ug/disc after 18 hrs by disc diffusion method; format: functional, organism-based
Procedure, shortened: (§4)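 Yeasts tested by disc diffusion (CLSI) on RPMI agar with 2% glucose; 9 mm paper discs bearing 400 µg compound from methanol or DMSO solution; inhibition zone diameter read after 18 h at 35 °C.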

[22] = test system: Staphylococcus aureus; assay: Antibacterial activity against methicillin-resistant Staphylococcus aureus clinical isolate 275/08 after 18 hrs by twofold serial agar dilution technique; format: functional; conditions: clinical isolate 275/08, 18 h; procedure, shortened: as §2
[23] = test system: Bordetella bronchiseptica; assay: Antibacterial activity against Bordetella bronchiseptica ATCC 4617 at 400 ug/disc after 18 hrs by disc diffusion method; format: functional, organism-based; procedure, shortened: as §1
[24] = test system: Enterococcus hirae; assay: Antibacterial activity against Enterococcus hirae ATCC 10541 at 400 ug/disc after 18 hrs by disc diffusion method; format: functional; conditions: ATCC 10541, 18 h, read-out: DIZ; procedure, shortened: as §1
[25] = test system: Candida parapsilosis; assay: Antifungal activity against Candida parapsilosis ATCC 22019 at 400 ug/disc after 18 hrs by disc diffusion method; format: functional, organism-based; procedure, shortened: as §4
[26] = test system: Micrococcus luteus; assay: Antibacterial activity against Micrococcus luteus ATCC 10240 at 400 ug/disc after 18 hrs by disc diffusion method; format: functional; conditions: ATCC 10240, 18 h, read-out: DIZ; procedure, shortened: as §1
[27] = test system: Bacillus cereus; assay: Antibacterial activity against Bacillus cereus ATCC 11778 at 400 ug/disc after 18 hrs by disc diffusion method; format: functional; conditions: ATCC 11778, 18 h, read-out: DIZ; procedure, shortened: as §1
[28] = test system: Staphylococcus aureus; assay: Antibacterial activity against methicillin-resistant Staphylococcus aureus clinical isolate 357/09 after 18 hrs by twofold serial agar dilution technique; format: functional; conditions: clinical isolate 357/09, 18 h; procedure, shortened: as §2
[29] = test system: Staphylococcus aureus; assay: Antibacterial activity against methicillin-susceptible Staphylococcus aureus clinical isolate 372/09 after 18 hrs by twofold serial agar dilution technique; format: functional; conditions: clinical isolate 372/09, 18 h; procedure, shortened: as §2
[30] = test system: Staphylococcus aureus; assay: Antibacterial activity against Staphylococcus aureus ATCC 25923 at 400 ug/disc after 18 hrs by disc diffusion method; format: functional; conditions: ATCC 25923, 18 h, read-out: DIZ; procedure, shortened: as §1
[31] = test system: Staphylococcus aureus; assay: Antibacterial activity against methicillin-resistant Staphylococcus aureus clinical isolate 376/09 after 18 hrs by twofold serial agar dilution technique; format: functional; conditions: clinical isolate 376/09, 18 h; procedure, shortened: as §2
[32] = test system: Staphylococcus aureus; assay: Antibacterial activity against Staphylococcus aureus ATCC 25923 after 18 hrs by twofold serial agar dilution technique; format: functional; conditions: ATCC 25923, 18 h; procedure, shortened: as §3
[33] = test system: Staphylococcus epidermidis; assay: Antibacterial activity against Staphylococcus epidermidis ATCC 12228 at 400 ug/disc after 18 hrs by disc diffusion method; format: functional; procedure, shortened: as §1
[34] = test system: Micrococcus luteus; assay: Antibacterial activity against Micrococcus luteus ATCC 9341 after 18 hrs by twofold serial agar dilution technique; format: functional; conditions: ATCC 9341, 18 h
[35] = test system: Staphylococcus epidermidis; assay: Antibacterial activity against methicillin-resistant Staphylococcus epidermidis clinical isolate 340/09 after 18 hrs by twofold serial agar dilution technique; format: functional; conditions: clinical isolate 340/09, 18 h; procedure, shortened: as §2
[36] = test system: Staphylococcus epidermidis; assay: Antibacterial activity against methicillin-resistant Staphylococcus epidermidis clinical isolate 377/09 after 18 hrs by twofold serial agar dilution technique; format: functional; conditions: clinical isolate 377/09, 18 h; procedure, shortened: as §2

S=C(Nc1nc[nH]n1)Nc1ccccc1Br
100 µg/mL: MIC [11] | MIC [12] | MIC [16] | MIC [22]
13 mm: zone of inhibition at 400 µg/disc [24] | zone of inhibition at 400 µg/disc [30]
6.25 µg/mL: MIC [7] | MIC [34]
12 mm: zone of inhibition at 400 µg/disc [27] | zone of inhibition at 400 µg/disc ([33]; ATCC 12228, 18 h, read-out: DIZ)
inactive: diameter of the inhibition zone (DIZ) [1] | diameter of the inhibition zone (DIZ) [15] | diameter of the inhibition zone (DIZ) [19] | diameter of the inhibition zone (DIZ) [21] | diameter of the inhibition zone (DIZ) [23] | diameter of the inhibition zone (DIZ) [25]
25 µg/mL: MIC [13]
> 100 µM: EC50 [5]
50 µg/mL: MIC [2] | MIC [3] | MIC [4] | MIC [6] | MIC [8] | MIC [9] | MIC [10] | MIC [17] | MIC [18] | MIC [20] | MIC [28] | MIC [29] | MIC [31] | MIC [32] | MIC [35] | MIC [36]
15 mm: zone of inhibition at 400 µg/disc [26]
400 µg/mL: MIC [14]

S=C(Nc1ccc(I)cc1)Nc1nc[nH]n1
25 µg/mL: MIC [4] | MIC [8] | MIC [9] | MIC [18] | MIC [20] | MIC [29] | MIC [32] | MIC [35] | MIC [36]
50 µg/mL: MIC [2] | MIC [6] | MIC [10] | MIC [11] | MIC [12] | MIC [16] | MIC [17] | MIC [22] | MIC [28] | MIC [31]
> 46 µM: EC50 [5]
13 mm: zone of inhibition at 400 µg/disc [24] | zone of inhibition at 400 µg/disc [27] | zone of inhibition at 400 µg/disc [30]
16 mm: zone of inhibition at 400 µg/disc [26]
inactive: diameter of the inhibition zone (DIZ) [1] | diameter of the inhibition zone (DIZ) [15] | diameter of the inhibition zone (DIZ) [19] | diameter of the inhibition zone (DIZ) [21] | diameter of the inhibition zone (DIZ) [23] | diameter of the inhibition zone (DIZ) [25] | diameter of the inhibition zone (DIZ) [33]
12.5 µg/mL: MIC [3] | MIC [7] | MIC [13] | MIC [34]
400 µg/mL: MIC [14]
